The structures appear in SMILES notation. Activity calls are given as the source filed them. Bounds are passed on as bounds.

In data set [1] the test system is Rattus norvegicus. Put plainly: Toxicity in rat at 125 ug administered as systemic dose. As to conditions: in vivo.
Data set [2] is described as follows: Plasma clearance in Sprague-Dawley rat at 5 mg/kg, iv measured up to 240 mins post dose by LC-MS/MS analysis. The class given is ADME, organism-based. A digest of the protocol:
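Male Sprague-Dawley rats, 2 per group, given 5 mg/kg intravenously. Blood sampled through tail-vein cannulae at 5, 10, 20, 30, 60, 120, 180 and 240 min into EDTA tubes and spun to plasma.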

Data set [3] is described as follows: Half life in New Zealand white rabbit eye at 2 mg/ml, administered via ivt injection by HPLC analysis. The class given is ADME, tissue-based, Oryctolagus cuniculus. The following applies: topical or ocular. A digest of the protocol:
(§1)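 Male New Zealand White rabbits (10 weeks old, ~2 kg) received one 50 μL intravitreal injection per eye of peptide at 2 mg/mL in 50 mM sodium phosphate, pH 7.2. Animals were sacrificed at 15 min, 1, 4, 8, 24, 48 and 96 h (3 per time point). Whole vitreous was homogenized, clarified, 0.2 μm filtered and assayed by LC-MS/MS, with a lower limit of detection of 1 ng/mL in vitreous.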

Data set [4] is described as follows: Drug level in New Zealand white rabbit ipsialateral eye vitreous humor at 2 mg/ml, administered via ivt injection at late time point measured up to 100 hrs by LC-MS/MS analysis. As to conditions: ipsilateral eye vitreous humor, topical or ocular, read-out: Drug uptake. The class given is ADME, tissue-based, Oryctolagus cuniculus. The method, boiled down: as §1

Data set [5] in a line: Half life in Sprague-Dawley rat at 5 mg/kg, iv by LC-MS/MS analysis. The following applies: in vivo. The class given is ADME, organism-based. The method, boiled down: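 Groups of 2 male Sprague-Dawley rats were dosed IV at 5 mg/kg. Serial tail-vein blood was drawn into EDTA at 5–240 min, and plasma peptide was quantified by LC-MS/MS against 16–4000 ng/mL calibration lines in rat plasma. AUC was calculated by the trapezoidal method.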

The target in the next data set is Kallikrein-6 (Homo sapiens, UniProt Q92876). Put plainly: Inhibition of recombinant human C-terminal His-tagged KLK6 isoform 1 (1 to 244 residues) expressed in HEK293 cells using fluorogenic Boc-QARAMC peptide as substrate by fluorescence based assay. A digest of the protocol: (§2)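 Human serine proteases were assayed with substrates and conditions set by each supplier's recommendations. Peptides were first screened at 50 μM. Where inhibition was detected, Ki was determined from activity across peptide concentrations using a tight-binding rate equation.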

The target in data set [6] is Plasma kallikrein (Mus musculus, UniProt P26262).
Data set [7] is described as follows: Drug level in New Zealand white rabbit contralateral eye vitreous humor at 2 mg/ml, administered via ivt injection by LC-MS/MS analysis. The class given is ADME, tissue-based, Oryctolagus cuniculus. As to conditions: in vivo, topical_or_ocular.
Data set [8] has as its target T1, Complement C1s subcomponent (Homo sapiens, UniProt P09871).
T1 sequence (P09871 whole entry): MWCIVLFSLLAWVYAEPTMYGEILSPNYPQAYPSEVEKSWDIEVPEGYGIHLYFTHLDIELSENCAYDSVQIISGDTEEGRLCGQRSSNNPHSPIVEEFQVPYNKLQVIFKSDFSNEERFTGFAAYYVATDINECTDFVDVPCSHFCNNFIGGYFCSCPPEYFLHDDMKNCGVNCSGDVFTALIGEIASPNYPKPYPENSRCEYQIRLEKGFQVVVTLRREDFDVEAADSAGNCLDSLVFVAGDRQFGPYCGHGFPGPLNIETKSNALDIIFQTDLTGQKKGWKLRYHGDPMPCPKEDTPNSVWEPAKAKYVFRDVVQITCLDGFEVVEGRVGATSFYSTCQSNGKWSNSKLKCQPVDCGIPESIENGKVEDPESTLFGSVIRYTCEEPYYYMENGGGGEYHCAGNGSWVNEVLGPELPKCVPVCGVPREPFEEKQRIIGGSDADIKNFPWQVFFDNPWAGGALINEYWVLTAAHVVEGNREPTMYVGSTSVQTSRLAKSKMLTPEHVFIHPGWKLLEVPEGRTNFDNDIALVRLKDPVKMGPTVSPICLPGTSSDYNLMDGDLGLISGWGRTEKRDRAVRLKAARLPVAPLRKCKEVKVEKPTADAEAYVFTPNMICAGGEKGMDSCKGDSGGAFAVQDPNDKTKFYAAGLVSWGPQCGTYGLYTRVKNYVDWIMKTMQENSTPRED
Put plainly: Inhibition of recombinant human C-terminal 6His-tagged complement component C1s (1 to 688 residues) expressed in mouse NS0 cells using fluorogenic Z-Lys-SBzl peptide as substrate after 5 mins by fluorescence based assay. The method, boiled down: as §2

Another data set addresses (UniProt A0A8D1M4K5). Put plainly: Inhibition of pig plasma kallikrein using fluorogenic H-Pro-Phe-Arg-AMC peptide as substrate preincubated for 15 mins followed by substrate addition measured by fluorescence-based assay. The arrangement: species or system Sus scrofa. As to conditions: read-out: Ki(app).
Data set [9] addresses Plasma kallikrein (Homo sapiens, UniProt P03952). Put plainly: Inhibition of human plasma kallikrein using fluorogenic H-Pro-Phe-Arg-AMC peptide as substrate preincubated for 15 mins followed by substrate addition measured by fluorescence-based assay. The following applies: read-out: Ki(app).
For a further data set, the target named is Prothrombin (Homo sapiens, UniProt P00734). Put plainly: Inhibition of recombinant human alpha thrombin using fluorogenic peptide as substrate by fluorescence based assay. The method, boiled down: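 Panel of human serine proteases. Substrates and assay conditions followed each supplier's recommendations. Peptides were first screened at 50 μM. Where inhibition was detectable, hydrolytic activity was measured across a range of peptide concentrations. Ki was obtained by fitting to the tight-binding inhibitor rate equation.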

The test system of a further data set is Plasma. Put plainly: Anti-coagulating activity in factor 8-deficient human plasma assessed as increase in coagulation time at 10 uM by aPTT assay. The class given is functional. A digest of the protocol: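 Clotting time measured on a coagulation analyzer using actin FS, 0.025 M CaCl2, FVIII-deficient human plasma and Owren's Veronal Buffer pH 7.35, run per the manufacturer's instructions. Peptide tested from zero (vehicle) up to 10 μM. Each point is the mean ± SD of triplicates.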

The test system of data set [10] is Rattus norvegicus. Put plainly: Antiinflammatory activity in Sprague-Dawley rat assessed as inhibition carrageenan-induced paw edema at 30 mg/kg, ip pretreated for 15 mins followed by carrageenan challenge measured at 1 hr post carrageenan challenge. The class given is functional. The method, boiled down:
(§3)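 Male Sprague-Dawley rats received peptide IP (30, 10 or 3 mg/kg), or indomethacin IP at 5 mg/kg, 15 min before subplantar carrageenan. Paw volume was followed over time against a vehicle group.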
In general terms: Carrageenan injected into the paw causes an acute inflammation.

For data set [11], the system named is Rattus norvegicus. Put plainly: Antiinflammatory activity in Sprague-Dawley rat assessed as inhibition carrageenan-induced paw edema at 30 mg/kg, ip pretreated for 15 mins followed by carrageenan challenge measured at 4 hrs post carrageenan challenge. The class given is functional. The method, boiled down:
as §3

Data set [12] has as its system Rattus norvegicus. Put plainly: Antiinflammatory activity in ip dosed Sprague-Dawley rat carrageenan-induced paw edema model assessed as inhibition of edema pretreated for 15 mins followed by carrageenan challenge measured up to 6 hrs. The class given is functional, organism-based. A digest of the protocol:
as §3

Data set [13] relates to Rattus norvegicus. Put plainly: Antiinflammatory activity in Sprague-Dawley rat carrageenan-induced paw edema model assessed as inhibition of paw edema AUC (0 to 2 hrs) at 10 to 30 mg/kg, ip pretreated for 15 mins followed by carrageenan challenge. The class given is functional, organism-based. A digest of the protocol:
as §3

Another data set concerns Mus musculus. Put plainly: Antidiabetic activity in STZ-induced diabetic C57BL/6J mouse model assessed as reduction in retinal vascular permeability at 100 ug administered 4 times via ivt measured at 8 weeks post diabetes onset relative to control. The class given is functional. The method, boiled down: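 Diabetes was induced with STZ in male C57BL/6J mice. Peptide was given as repeated intravitreal injections (4 × 100 μg). Retinal permeability was read as FITC-BSA extravasation 8 weeks after diabetes onset and compared with vehicle-treated diabetic mice. The anti-VEGFR2 antibody DC101 (6.2 μg/eye, single dose) served as positive control.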

Sequence of Plasma kallikrein (Mus musculus, UniProt P26262) (P26262 20-390 limits assumed): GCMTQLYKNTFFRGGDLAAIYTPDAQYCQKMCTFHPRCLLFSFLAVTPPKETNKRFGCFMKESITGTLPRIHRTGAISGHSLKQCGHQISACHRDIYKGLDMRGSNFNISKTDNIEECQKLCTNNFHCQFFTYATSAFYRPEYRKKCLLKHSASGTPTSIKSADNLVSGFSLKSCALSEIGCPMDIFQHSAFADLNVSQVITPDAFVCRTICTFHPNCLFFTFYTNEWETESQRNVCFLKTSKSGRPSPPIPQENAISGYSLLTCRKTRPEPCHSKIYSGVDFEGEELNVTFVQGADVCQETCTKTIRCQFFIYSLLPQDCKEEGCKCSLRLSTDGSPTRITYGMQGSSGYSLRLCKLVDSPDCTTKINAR
Sequence of Plasma kallikrein (Mus musculus, UniProt P26262) (P26262 391-638 limits assumed): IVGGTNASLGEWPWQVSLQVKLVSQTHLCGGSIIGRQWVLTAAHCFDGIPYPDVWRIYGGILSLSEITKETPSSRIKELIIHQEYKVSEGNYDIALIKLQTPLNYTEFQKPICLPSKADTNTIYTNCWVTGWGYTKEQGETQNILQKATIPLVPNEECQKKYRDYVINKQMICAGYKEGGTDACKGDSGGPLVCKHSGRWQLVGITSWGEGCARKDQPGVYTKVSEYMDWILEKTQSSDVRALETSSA
Sequence of Plasma kallikrein (Homo sapiens, UniProt P03952) (P03952 20-390 limits assumed): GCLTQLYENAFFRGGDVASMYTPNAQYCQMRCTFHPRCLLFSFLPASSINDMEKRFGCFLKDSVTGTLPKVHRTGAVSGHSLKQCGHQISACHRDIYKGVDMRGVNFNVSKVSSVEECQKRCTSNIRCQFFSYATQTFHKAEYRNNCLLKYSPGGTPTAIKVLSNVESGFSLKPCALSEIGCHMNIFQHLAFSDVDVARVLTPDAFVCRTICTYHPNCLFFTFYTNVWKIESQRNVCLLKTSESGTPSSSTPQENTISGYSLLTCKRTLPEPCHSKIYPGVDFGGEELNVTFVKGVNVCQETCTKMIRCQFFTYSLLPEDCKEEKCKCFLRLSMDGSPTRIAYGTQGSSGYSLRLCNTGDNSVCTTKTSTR
Sequence of Plasma kallikrein (Homo sapiens, UniProt P03952) (P03952 391-638 limits assumed): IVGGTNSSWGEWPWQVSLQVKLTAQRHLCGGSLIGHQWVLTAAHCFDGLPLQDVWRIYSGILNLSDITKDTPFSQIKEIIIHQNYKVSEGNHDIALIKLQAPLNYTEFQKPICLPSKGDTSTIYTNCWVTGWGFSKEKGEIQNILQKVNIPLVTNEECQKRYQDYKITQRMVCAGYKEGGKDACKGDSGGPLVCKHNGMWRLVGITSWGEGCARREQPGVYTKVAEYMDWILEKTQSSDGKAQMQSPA

For `CC(=O)N[C@H]1CSCc2cc3cc(c2)CSC[C@H](NC(=O)[C@H](CCCCNC(=N)N)NC(=O)[C@H](Cc2ccc(O)cc2)NC(=O)[C@@H]2CCN2C(=O)[C@H](Cc2ccccc2)NC(=O)[C@H](CO)NC1=O)C(=O)N[C@@H](C)CN[C@@H](Cc1cnc[nH]1)C(=O)N[C@@H](CCC(N)=O)C(=O)N[C@@H](CC(=O)O)C(=O)N[C@@H](CC(C)C)C(=O)N[C@H](C(=O)O)CSC3`, the Activity entry in the data set on Rattus norvegicus [1] is given as “Non-Toxic”. The clearance in data set [2] came to 6.2 mL/min/kg. Moreover, the results for the half-life in [3] and in data set [5] were 39 h and 0.8 h, respectively. In [4], the concentration at 100 h is 8 µM.

Consider `CC[C@H](C)[C@@H]1NC(=O)[C@H](CC(=O)O)NC(=O)[C@@H]2CCCN2C(=O)[C@H](Cc2ccc(O)cc2)NC(=O)[C@H](Cc2ccc(O)cc2)NC(=O)[C@H](C(C)C)NC(=O)[C@@H]2CSCc3cc(cc(c3)CSC[C@@H](C(=O)N[C@@H](C)C(=O)N(C)CC(=O)N(C)CC(=O)N(C)CC(=O)N[C@H](CCCNC(=N)N)C(=O)N[C@H](CCCNC(=N)N)C(=O)O)NC1=O)CSC[C@H](NC(C)=O)C(=O)N[C@@H](CO)C(=O)N[C@@H](Cc1ccccc1)C(=O)N1CCC1C(=O)N[C@@H](Cc1ccc(O)cc1)C(=O)N[C@@H](CCCCNC(=N)N)C(=O)N2` (some centres undefined), for which the Ki on Kallikrein-6 is more than 50 µM; at Plasma kallikrein [6], 0.045 µM; in data set [8] it was more than 50 µM; at (UniProt A0A8D1M4K5), 0.3 µM; at Plasma kallikrein [9] it was 0.00025 µM; at Prothrombin, more than 50 µM. In data set [7], this compound displayed a Drug uptake of 1 ng/mL. The half-life in data set [3] was 22 h.

With `CC(=O)N[C@H]1CSCc2cc3cc(c2)CSC[C@H](C(=O)N[C@@H](C)C(=O)N(C)CC(=O)N(C)CC(=O)N(C)CC(=O)N[C@H](CCCNC(=N)N)C(=O)N[C@H](CCCNC(=N)N)C(=O)O)NC(=O)[C@H](CC(C)C)NC(=O)[C@@H]2CCCN2C(=O)[C@H](C)NC(=O)[C@H](CC(=O)O)NC(=O)[C@H](Cc2c[nH]c4ccccc24)NC(=O)[C@@H]2CCCN2C(=O)[C@H](CSC3)NC(=O)[C@H](Cc2c[nH]c3ccccc23)NC(=O)[C@@H]2CCCN2C(=O)[C@H](CC(N)=O)NC(=O)[C@H](Cc2c[nH]c3ccccc23)NC(=O)[C@H]([C@@H](C)O)NC(=O)[C@H](CC(N)=O)NC1=O`, the Ki (on Kallikrein-6; in [8]; at Prothrombin) was more than 50 µM each time. In addition, the Activity in the data set with Plasma was less than 5%. Moreover, in data set [2], the clearance was determined as 8.2 mL/min/kg. Moreover, the inhibition in vivo at 30 mg/kg in the data set on Rattus norvegicus [10] is 71%; with Rattus norvegicus [11], 60%. Also, the inhibition entry in the data set on Rattus norvegicus [12] is “Dose-dependent effect”. The compound also displayed a half-life in [5] of 1.3 h. Further, the inhibition result with Rattus norvegicus [13] was “Active”. Besides, the “inhibition (INH)” value with Mus musculus is given as 36%.

For orientation: clearance means a measure of how efficiently the substance is removed, as volume per time. Lower therefore signals a low capacity for elimination. One may read the half-life as the time needed for the level to fall by half in the phase considered. Low values mean rapid decline, high ones slow decline. The term inhibition in vivo denotes the drop in the measured response relative to a control, in per cent.

These data come from ChEMBL document CHEMBL4033799, “Stable and Long-Lasting, Novel Bicyclic Peptide Plasma Kallikrein Inhibitors for the Treatment of Diabetic Macular Edema” (J Med Chem, 2018).
